Common to all, as to format: functional
The test system of test [1] is Staphylococcus aureus. The test is described as follows: Reduction in bioluminescent methicillin-sensitive Staphylococcus aureus Xen29 in immunocompetent CD1 mouse with peritonitis at 100 mg/kg, sc after 3 hrs relative to control. On the set-up: scale not given: the % may be the effect or the level left. To be noted: route subcutaneous. The essentials: (§1)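 Peritonitis in healthy female CD-1 mice (n = 5/group): i.p. Xen-29 (2 × 10^7 to 5 × 10^8 CFU) in 6% mucin, then a single s.c. or gavage dose at 1 h. Controls got saline 10 ml/kg s.c. Mice were anesthetized hourly (pentobarbital 60 mg/kg i.p. or isoflurane) and imaged ventral side up for 1–5 min, to 5 h postdosing. Total flux (photons/s/cm2) over the infected region was averaged per group. Percent reduction is versus time-matched saline controls.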

In test [2] the test system is Staphylococcus aureus. The test is described as follows: Reduction in bioluminescent methicillin-sensitive Staphylococcus aureus Xen29 in immunocompetent CD1 mouse with peritonitis at 100 mg/kg, sc after 5 hrs relative to control. To be noted: route subcutaneous. On the set-up: scale not given: the % may be the effect or the level left. The essentials:
as §1

Test [3] relates to Staphylococcus aureus. Put plainly: Protection against methicillin-susceptible Staphylococcus aureus Xen29 infection in nonneutropenic CD1 mouse at 100 mg/kg, po after 7 days. The essentials: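 Female CD-1 mice (20–25 g, n = 5/group) were given an i.p. lethal inoculum of lux-bearing MSSA Xen-29 (2 × 10^7 to 5 × 10^8 CFU/mouse) suspended in 6% hog gastric mucin. A single dose was given by gavage 1 h after inoculation. Survival was recorded daily for 7 days after inoculation.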

In test [4] the test system is Staphylococcus aureus. The test is described as follows: Antibacterial activity against methicillin-susceptible Staphylococcus aureus Xen29 infected nonneutropenic CD1 mouse assessed as mouse survival at 50 mg/kg, sc after 7 days. To be noted: 168 h, route subcutaneous. The essentials: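 Healthy female CD-1 mice (20–25 g) were infected i.p. with a lethal dose of lux strain (2 × 10^7 to 5 × 10^8 CFU/mouse) from an overnight Mueller-Hinton culture suspended in 6% hog gastric mucin. A single s.c. dose was given 1 h post-inoculation. Survival was recorded daily for 7 days, n=5/group.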

For test [5], the system named is Staphylococcus aureus. Put plainly: Antimicrobial activity against bioluminescent methicillin-resistant Staphylococcus aureus Xen1. The method in brief: (§2)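 MIC by broth microdilution following CLSI guidelines against bioluminescent lux-carrying strains (Xen-1 plasmid-borne lux, Xen-29 chromosomal lux), grown overnight in Mueller-Hinton broth at 37°C.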
For test [6], the system named is Staphylococcus aureus. The test is described as follows: Reduction in bioluminescent methicillin-sensitive Staphylococcus aureus Xen29 in immunocompetent CD1 mouse with peritonitis at 100 mg/kg, sc relative to control. The arrangement: scale not given: the % may be the effect or the level left. To be noted: route subcutaneous. The method in brief: as §1
In test [7] the test system is Staphylococcus aureus. Put plainly: Reduction in bioluminescent methicillin-sensitive Staphylococcus aureus Xen29 in neutropenic CD1 mouse with peritonitis at 100 mg/kg, sc after 2 hrs relative to control. As to conditions: route subcutaneous. The arrangement: scale not given: the % may be the effect or the level left. The method in brief:
(§3)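 Neutropenia was induced with cyclophosphamide 150 mg/kg i.p. at day −4 and 100 mg/kg i.p. at day −1. Mice were then infected i.p. with Xen-29 (2 × 10^7 to 5 × 10^8 CFU) in 6% mucin (n = 5/group) and dosed once, s.c. or by gavage, at 1 h. Luminescence was imaged hourly under anesthesia, 0–5 h postdosing. Mean region-of-interest flux is given as percent reduction versus time-matched saline (10 ml/kg s.c.) controls.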

In test [8] the test system is Staphylococcus aureus. The test is described as follows: Reduction in bioluminescent methicillin-sensitive Staphylococcus aureus Xen29 in neutropenic CD1 mouse with peritonitis at 100 mg/kg, sc after 5 hrs relative to control. On the set-up: scale not given: the % may be the effect or the level left. To be noted: route subcutaneous. The method in brief: as §3
The test system of test [9] is Staphylococcus aureus. Put plainly: Reduction in bioluminescent methicillin-sensitive Staphylococcus aureus Xen29 in neutropenic CD1 mouse with peritonitis at 100 mg/kg, sc after 4 hrs relative to control. The arrangement: scale not given: the % may be the effect or the level left. As to conditions: route subcutaneous. The essentials:
as §3

Test [10] concerns Staphylococcus aureus. The test is described as follows: Antibacterial activity against methicillin-resistant Staphylococcus aureus Xen1 infected neutropenic CD1 mouse assessed as mortality at 100 mg/kg, po within 24 hrs. As to conditions: Xen1, 24 h. The method in brief:
(§4)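 Female CD-1 mice (20–25 g) were made neutropenic with cyclophosphamide i.p. at 150 mg/kg 4 days and 100 mg/kg 1 day before infection. They were infected i.p. with a lethal dose of lux strain (2 × 10^7 to 5 × 10^8 CFU/mouse) suspended in 6% hog gastric mucin. A single s.c. or gavage dose was given 1 h later. Survivors were counted daily for 7 days, n=5/group.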

Test [11] relates to Staphylococcus aureus. Put plainly: Reduction in bioluminescent methicillin-sensitive Staphylococcus aureus Xen29 in neutropenic CD1 mouse with peritonitis at 100 mg/kg, sc after 3 hrs relative to control. The arrangement: scale not given: the % may be the effect or the level left. To be noted: route subcutaneous. The method in brief: as §3
Test [12] has as its system Staphylococcus aureus. Put plainly: Antimicrobial activity against bioluminescent methicillin-susceptible Staphylococcus aureus Xen29. The essentials:
as §2

The test system of test [13] is Staphylococcus aureus. The test is described as follows: Reduction in bioluminescent methicillin-sensitive Staphylococcus aureus Xen29 in immunocompetent CD1 mouse at 100 mg/kg, sc after 4 hrs relative to control. On the set-up: scale not given: the % may be the effect or the level left. To be noted: route subcutaneous. The essentials:
as §1

Test [14] has as its system Staphylococcus aureus. The test is described as follows: Antibacterial activity against methicillin-susceptible Staphylococcus aureus Xen29 infected neutropenic CD1 mouse assessed as mortality at 100 mg/kg, po within 24 hrs. To be noted: Xen29, 24 h. The method in brief: as §4
The test system of test [15] is Staphylococcus aureus. Put plainly: Antibacterial activity against methicillin-resistant Staphylococcus aureus Xen1 infected neutropenic CD1 mouse assessed as mortality at 100 mg/kg, po after 4 days. The essentials: as §4
The subject of test [16] is Staphylococcus aureus. Put plainly: Antibacterial activity against methicillin-susceptible Staphylococcus aureus Xen29 infected neutropenic CD1 mouse assessed as mortality at 100 mg/kg, po after 4 days. The essentials:
as §4

Converted amounts (≈) assume the structure as drawn.

Turning to `CCOc1ccc2ccccc2c1C(=O)N[C@@H]1C(=O)N2[C@@H]1SC(C)(C)[C@@H]2C(=O)O` [NAFCILLIN], the Activity with Staphylococcus aureus [1] was determined as 93%; in the test with Staphylococcus aureus [2] it was 98%; in the test on Staphylococcus aureus [3], 100%; with Staphylococcus aureus [6] it was 82%; in the test on Staphylococcus aureus [7] it was 84%; with Staphylococcus aureus [8], 99.2%. Further, the figures for the Activity in the test with Staphylococcus aureus [9], in the test with Staphylococcus aureus [11] and in the test with Staphylococcus aureus [13] were 98.3%, 95.6% and 96%, respectively. For the same molecule, the survival at 50 mg/kg in the test with Staphylococcus aureus [4] is 100%. The MIC came out at 64 µg/mL (≈ 154 µM) with Staphylococcus aureus [5] and 0.5 µg/mL (≈ 1.21 µM) with Staphylococcus aureus [12]. For the same molecule, the survival at 100 mg/kg in the test on Staphylococcus aureus [10] and in the test on Staphylococcus aureus [14] was 100% throughout.

Consider `CN[C@H](CC(C)C)C(=O)N[C@H]1C(=O)N[C@@H](CC(N)=O)C(=O)N[C@H]2C(=O)N[C@H]3C(=O)N[C@H](C(=O)N[C@H](C(=O)O)c4cc(O)cc(O)c4-c4cc3ccc4O)[C@H](O)c3ccc(c(Cl)c3)Oc3cc2cc(c3O[C@@H]2O[C@H](CO)[C@@H](O)[C@H](O)[C@H]2O[C@H]2C[C@](C)(N)[C@H](O)[C@H](C)O2)Oc2ccc(cc2Cl)[C@H]1O` [VANCOMYCIN], for which the Activity with Staphylococcus aureus [15] and in the test on Staphylococcus aureus [16] was 100% in each case. Moreover, the survival at 100 mg/kg with Staphylococcus aureus [10] and in the test on Staphylococcus aureus [14] was 100% each time.

By MIC is commonly meant the lowest concentration found to suppress growth.

The values are drawn from ChEMBL document CHEMBL1144463, “Rapid bactericidal activity of daptomycin against methicillin-resistant and methicillin-susceptible Staphylococcus aureus peritonitis in mice as measured with bioluminescent bacteria” (2007).
